Substitutions are numbered along the chain they refer to.
Legend:
Details in all cases: stereoisomer not certain
OR2A25 (Homo sapiens) = target: T1, OR2A25 (Homo sapiens) (UniProt A4D2G3)
T1 sequence (whole entry): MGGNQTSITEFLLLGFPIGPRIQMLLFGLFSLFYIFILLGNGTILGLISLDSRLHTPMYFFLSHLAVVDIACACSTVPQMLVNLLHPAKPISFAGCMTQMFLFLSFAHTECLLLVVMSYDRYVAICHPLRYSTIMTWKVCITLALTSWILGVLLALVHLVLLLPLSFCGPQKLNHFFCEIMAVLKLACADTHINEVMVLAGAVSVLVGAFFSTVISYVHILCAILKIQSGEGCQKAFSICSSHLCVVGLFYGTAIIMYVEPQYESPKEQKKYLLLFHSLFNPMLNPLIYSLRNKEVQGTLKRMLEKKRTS
Summary of the method: (§1)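 Assay methods differ from source to source, frequently being transient luciferase assays in mammalian cell lines. For each receptor–molecule pair, the label responsive (active) applies when the original authors judged the measured signal statistically different from baseline, and non-responsive (inactive) applies otherwise.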

OR2B11 (Homo sapiens) = target: T2, OR2B11 (Homo sapiens) (UniProt Q5JQS5)
T2 sequence (whole entry): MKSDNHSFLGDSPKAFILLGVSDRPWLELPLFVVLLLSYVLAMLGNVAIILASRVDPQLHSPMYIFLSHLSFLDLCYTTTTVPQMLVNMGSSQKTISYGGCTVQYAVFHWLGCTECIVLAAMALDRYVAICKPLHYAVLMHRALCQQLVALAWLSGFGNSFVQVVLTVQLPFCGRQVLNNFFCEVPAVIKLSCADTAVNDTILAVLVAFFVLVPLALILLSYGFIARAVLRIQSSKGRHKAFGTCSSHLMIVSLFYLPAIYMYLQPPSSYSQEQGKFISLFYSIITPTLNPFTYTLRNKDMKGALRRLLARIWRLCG
Summary of the method: as §1

OR2A7 (Homo sapiens) = target: T3, OR2A7 (Homo sapiens) (UniProt Q96R45)
T3 sequence (whole entry): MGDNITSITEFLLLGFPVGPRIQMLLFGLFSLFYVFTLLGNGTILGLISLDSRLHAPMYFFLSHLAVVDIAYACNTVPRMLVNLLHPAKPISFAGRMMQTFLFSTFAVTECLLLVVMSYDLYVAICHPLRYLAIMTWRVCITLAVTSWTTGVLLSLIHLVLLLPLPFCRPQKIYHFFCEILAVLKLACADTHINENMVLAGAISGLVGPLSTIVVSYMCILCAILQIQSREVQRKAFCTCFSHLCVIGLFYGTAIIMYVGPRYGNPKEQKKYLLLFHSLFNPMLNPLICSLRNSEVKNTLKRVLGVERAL
Summary of the method: as §1

OR2A1 T73A R74C S168C = system: T4, OR2A1 T73A R74C S168C
T4 sequence (whole entry): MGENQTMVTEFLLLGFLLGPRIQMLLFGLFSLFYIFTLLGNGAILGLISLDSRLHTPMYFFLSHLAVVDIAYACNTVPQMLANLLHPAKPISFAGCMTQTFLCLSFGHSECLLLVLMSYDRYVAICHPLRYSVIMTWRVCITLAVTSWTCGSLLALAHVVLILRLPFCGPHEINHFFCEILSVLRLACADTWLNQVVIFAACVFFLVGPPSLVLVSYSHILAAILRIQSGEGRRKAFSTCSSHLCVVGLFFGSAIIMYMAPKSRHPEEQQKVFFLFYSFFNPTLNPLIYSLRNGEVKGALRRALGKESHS
Summary of the method: as §1

OR2A12 (Homo sapiens) = target: T5, OR2A12 (Homo sapiens) (UniProt Q8NGT7)
T5 sequence (whole entry): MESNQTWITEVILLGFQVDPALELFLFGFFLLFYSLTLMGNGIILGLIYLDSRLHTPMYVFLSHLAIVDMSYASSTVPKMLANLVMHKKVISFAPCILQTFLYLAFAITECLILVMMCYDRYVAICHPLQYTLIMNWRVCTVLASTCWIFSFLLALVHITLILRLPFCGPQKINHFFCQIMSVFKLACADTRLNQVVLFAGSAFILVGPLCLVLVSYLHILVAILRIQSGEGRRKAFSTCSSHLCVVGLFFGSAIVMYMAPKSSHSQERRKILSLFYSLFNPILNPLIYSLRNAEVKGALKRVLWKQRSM
Summary of the method: as §1

OR2A14 (Homo sapiens) = target: T6, OR2A14 (Homo sapiens) (UniProt Q96R47)
T6 sequence (whole entry): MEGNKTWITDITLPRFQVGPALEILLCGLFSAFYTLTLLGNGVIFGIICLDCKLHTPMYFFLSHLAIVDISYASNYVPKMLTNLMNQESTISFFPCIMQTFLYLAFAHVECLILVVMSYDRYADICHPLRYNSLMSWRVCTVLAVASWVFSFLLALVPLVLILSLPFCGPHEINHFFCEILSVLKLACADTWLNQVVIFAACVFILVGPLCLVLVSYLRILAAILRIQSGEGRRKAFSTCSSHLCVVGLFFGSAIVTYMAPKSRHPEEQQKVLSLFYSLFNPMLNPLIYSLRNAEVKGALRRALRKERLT
Summary of the method: as §1

OR2A2 (Homo sapiens) = target: T7, OR2A2 (Homo sapiens) (UniProt Q6IF42)
T7 sequence (whole entry): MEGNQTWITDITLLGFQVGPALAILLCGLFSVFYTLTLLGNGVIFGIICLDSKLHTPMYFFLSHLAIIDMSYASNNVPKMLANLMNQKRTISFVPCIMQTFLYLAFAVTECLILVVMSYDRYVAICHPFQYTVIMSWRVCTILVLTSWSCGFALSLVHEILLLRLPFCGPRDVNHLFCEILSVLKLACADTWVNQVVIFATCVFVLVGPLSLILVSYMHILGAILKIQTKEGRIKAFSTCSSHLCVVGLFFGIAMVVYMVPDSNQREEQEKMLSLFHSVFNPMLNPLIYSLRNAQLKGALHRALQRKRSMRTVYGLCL
Summary of the method: as §1

OR2A2 = system: T8, OR2A2
T8 sequence (whole entry): T7 sequence (whole entry) with F280L
Summary of the method: as §1

OR2A4 (Homo sapiens) = target: T9, OR2A4 (Homo sapiens) (UniProt O95047)
T9 sequence (whole entry): T3 sequence (whole entry) with T9R, C238R, F250V
Summary of the method: as §1

OR2A5 (Homo sapiens) = target: T10, OR2A5 (Homo sapiens) (UniProt Q96R48)
T10 sequence (whole entry): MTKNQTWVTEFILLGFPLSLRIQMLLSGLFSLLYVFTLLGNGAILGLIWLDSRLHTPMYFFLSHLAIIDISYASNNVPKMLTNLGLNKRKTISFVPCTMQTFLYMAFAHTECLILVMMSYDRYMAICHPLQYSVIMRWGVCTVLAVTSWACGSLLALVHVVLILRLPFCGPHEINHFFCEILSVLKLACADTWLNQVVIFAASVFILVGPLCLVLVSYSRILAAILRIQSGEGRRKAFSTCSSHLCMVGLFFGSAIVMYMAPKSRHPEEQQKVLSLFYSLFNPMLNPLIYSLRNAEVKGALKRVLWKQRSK
Summary of the method: as §1

OR2A5 I126V A202S A255T = system: T11, OR2A5 I126V A202S A255T
T11 sequence (whole entry): T10 sequence (whole entry) with I126V, A202S, A255T
Summary of the method: as §1

OR2A7 = system: T12, OR2A7
T12 sequence (whole entry): T3 sequence (whole entry) with T9R
Summary of the method: as §1

OR2AE1 (Homo sapiens) = target: T13, OR2AE1 (Homo sapiens) (UniProt Q8NHA4)
T13 sequence (whole entry): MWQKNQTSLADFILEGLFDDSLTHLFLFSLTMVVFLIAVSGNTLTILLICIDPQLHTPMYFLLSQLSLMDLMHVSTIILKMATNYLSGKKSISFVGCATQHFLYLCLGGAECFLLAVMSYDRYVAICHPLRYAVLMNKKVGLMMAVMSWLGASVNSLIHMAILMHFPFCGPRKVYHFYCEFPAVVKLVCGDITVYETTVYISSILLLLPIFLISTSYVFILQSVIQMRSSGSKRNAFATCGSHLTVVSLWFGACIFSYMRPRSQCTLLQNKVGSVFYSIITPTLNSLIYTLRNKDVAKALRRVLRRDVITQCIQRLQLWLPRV
Summary of the method: as §1

OR2AG1 (Homo sapiens) = target: T14, OR2AG1 (Homo sapiens) (UniProt Q9H205)
T14 sequence (whole entry): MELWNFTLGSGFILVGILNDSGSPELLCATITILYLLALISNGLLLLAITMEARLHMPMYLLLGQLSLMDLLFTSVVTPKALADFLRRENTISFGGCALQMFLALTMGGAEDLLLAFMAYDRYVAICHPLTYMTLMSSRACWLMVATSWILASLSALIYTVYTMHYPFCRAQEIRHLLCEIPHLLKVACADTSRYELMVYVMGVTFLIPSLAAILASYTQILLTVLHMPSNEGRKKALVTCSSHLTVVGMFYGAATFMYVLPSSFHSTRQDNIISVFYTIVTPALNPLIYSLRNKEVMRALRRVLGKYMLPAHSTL
Summary of the method: as §1

OR2AG2 (Homo sapiens) = target: T15, OR2AG2 (Homo sapiens) (UniProt A6NM03)
T15 sequence (whole entry): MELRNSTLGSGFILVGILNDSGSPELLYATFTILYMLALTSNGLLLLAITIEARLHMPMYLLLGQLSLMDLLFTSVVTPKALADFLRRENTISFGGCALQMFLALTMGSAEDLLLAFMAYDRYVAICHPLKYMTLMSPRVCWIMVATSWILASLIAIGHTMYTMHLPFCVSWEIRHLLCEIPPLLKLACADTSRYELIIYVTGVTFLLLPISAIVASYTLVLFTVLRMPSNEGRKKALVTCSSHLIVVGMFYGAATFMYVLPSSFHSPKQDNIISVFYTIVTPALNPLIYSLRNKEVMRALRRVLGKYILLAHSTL
Summary of the method: as §1

OR2AK2 (Homo sapiens) = target: T16, OR2AK2 (Homo sapiens) (UniProt Q8NG84)
T16 sequence (whole entry): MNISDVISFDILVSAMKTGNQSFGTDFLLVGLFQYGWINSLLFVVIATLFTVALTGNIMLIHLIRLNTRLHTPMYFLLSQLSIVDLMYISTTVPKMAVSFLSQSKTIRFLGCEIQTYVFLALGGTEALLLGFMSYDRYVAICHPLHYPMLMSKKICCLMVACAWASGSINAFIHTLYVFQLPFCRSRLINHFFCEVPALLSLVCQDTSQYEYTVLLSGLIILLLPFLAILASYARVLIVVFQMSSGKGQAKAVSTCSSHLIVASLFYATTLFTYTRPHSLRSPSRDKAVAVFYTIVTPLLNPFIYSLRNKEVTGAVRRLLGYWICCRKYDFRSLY
Summary of the method: as §1

OR2AP1 (Homo sapiens) = target: T17, OR2AP1 (Homo sapiens) (UniProt Q8NGE2)
T17 sequence (whole entry): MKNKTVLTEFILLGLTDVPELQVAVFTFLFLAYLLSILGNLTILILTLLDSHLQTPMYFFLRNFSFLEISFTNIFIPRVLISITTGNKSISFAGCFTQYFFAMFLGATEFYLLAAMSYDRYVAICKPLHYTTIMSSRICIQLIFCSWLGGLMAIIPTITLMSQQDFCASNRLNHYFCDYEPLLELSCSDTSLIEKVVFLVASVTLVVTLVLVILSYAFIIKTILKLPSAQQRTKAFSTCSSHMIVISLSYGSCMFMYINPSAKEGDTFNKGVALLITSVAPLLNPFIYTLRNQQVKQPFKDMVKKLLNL
Summary of the method: as §1

OR2AT4 (Homo sapiens) = target: T18, OR2AT4 (Homo sapiens) (UniProt A6NND4)
T18 sequence (whole entry): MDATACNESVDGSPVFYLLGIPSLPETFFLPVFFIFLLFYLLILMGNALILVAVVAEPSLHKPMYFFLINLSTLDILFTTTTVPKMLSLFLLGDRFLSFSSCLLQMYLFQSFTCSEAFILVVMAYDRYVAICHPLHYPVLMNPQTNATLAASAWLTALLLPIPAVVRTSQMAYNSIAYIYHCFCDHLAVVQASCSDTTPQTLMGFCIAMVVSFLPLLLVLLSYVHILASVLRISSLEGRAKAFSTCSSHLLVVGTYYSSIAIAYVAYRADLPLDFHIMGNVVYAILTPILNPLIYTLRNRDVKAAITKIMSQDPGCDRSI
Summary of the method: as §1

OR2B2 (Homo sapiens) = target: T19, OR2B2 (Homo sapiens) (UniProt Q9GZK3)
T19 sequence (whole entry): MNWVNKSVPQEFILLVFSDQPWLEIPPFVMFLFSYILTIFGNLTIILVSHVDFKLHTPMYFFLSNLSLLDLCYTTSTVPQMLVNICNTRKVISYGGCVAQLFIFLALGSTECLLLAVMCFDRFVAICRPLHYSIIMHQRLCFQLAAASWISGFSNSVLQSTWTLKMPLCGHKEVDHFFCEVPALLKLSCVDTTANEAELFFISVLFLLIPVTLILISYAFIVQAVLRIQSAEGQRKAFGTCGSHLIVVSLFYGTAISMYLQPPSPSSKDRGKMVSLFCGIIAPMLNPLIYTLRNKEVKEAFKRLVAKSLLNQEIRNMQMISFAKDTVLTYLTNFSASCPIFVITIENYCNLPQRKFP
Summary of the method: as §1

OR2AJ1 (Homo sapiens) = target: T20, OR2AJ1 (Homo sapiens) (UniProt Q8NGZ0)
T20 sequence (whole entry): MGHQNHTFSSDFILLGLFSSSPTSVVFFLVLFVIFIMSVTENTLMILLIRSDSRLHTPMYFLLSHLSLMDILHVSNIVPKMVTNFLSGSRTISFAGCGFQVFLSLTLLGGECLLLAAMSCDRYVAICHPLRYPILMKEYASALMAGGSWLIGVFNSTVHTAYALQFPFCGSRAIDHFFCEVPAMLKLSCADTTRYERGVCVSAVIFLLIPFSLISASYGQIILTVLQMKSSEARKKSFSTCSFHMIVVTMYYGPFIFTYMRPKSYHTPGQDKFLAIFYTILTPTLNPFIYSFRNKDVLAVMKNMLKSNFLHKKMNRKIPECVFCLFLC
Summary of the method: as §1

Measured: odorant receptor agonist call

c1ccc2ncccc2c1
active: OR2A25 (Homo sapiens) | OR2B11 (Homo sapiens)

CCCCCCCCCCCCCCCCCC(=O)OC
inactive: OR2A7 (Homo sapiens)

CCCO
inactive: OR2A7 (Homo sapiens)

CCC1OC(C)=C(O)C1=O (centres undefined)
not listed: OR2AJ1 (Homo sapiens)
inactive: all other assays above

Cc1ccc(C(C)C)cc1
inactive: OR2A7 (Homo sapiens)

C=C1CCC2CC1C2(C)C (centres undefined)
active: OR2A7 (Homo sapiens)

CCC(=O)O
inactive: OR2A7 (Homo sapiens)

CCCCCC(S)C(C)CO (centres undefined)
active: OR2AK2 (Homo sapiens) | OR2B2 (Homo sapiens)
not listed: OR2A1 T73A R74C S168C | OR2A2 | OR2A5 I126V A202S A255T | OR2A7
inactive: all other assays above

CCCCCCCCO
inactive: OR2A7 (Homo sapiens)

CC1=C(O)C(=O)C(C)O1 (centres undefined)
not listed: OR2AJ1 (Homo sapiens)
inactive: all other assays above

CCCCCCCCCCCCCC(=O)O
inactive: OR2A7 (Homo sapiens)

Cc1cccc(C)c1C
inactive: OR2A7 (Homo sapiens)

From the M2OR odorant receptor database
